Compound activity from PubChem.
VIM-2 inh: inhibitors of Pseudomonas aeruginosa VIM-2 metallo-beta-lactamase. purified VIM-2, nitrocefin hydrolysis, epi-absorbance fluorescence. inhibition, % at 5.6 µM. hit rate 0.89% among 290,000. AID 1527;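 active means inhibition above the mean of all tested compounds plus 3 SD, cutoff set per screening run, cut at about 7.5% in these data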;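 further: red hydrolysis product quenches plate fluorescence so inhibitors raise well fluorescence; 0% = enzyme with DMSO and 100% = DMSO without enzyme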
NadD block: blocks S. aureus nicotinate mononucleotide adenylyltransferase; purified NadD enzyme, colorimetric absorbance read-out; inhibition, % at 20 µM; hit rate 0.78% among 360,000; AID 602399; in the data active means inhibition above about 26%
IMP-1 inhibitor: inhibitors of Pseudomonas aeruginosa IMP-1 metallo-beta-lactamase; purified IMP-1, nitrocefin hydrolysis, epi-absorbance fluorescence; inhibition, % at 5.6 µM; hit rate 0.45% among 290,000;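 active means inhibition above the mean plus 3 SD of all compounds in the same screening run, cut at about 4.5% in these data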;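 further: 0% = IMP-1 with DMSO and 100% = DMSO wells lacking enzyme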
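Test system: recombinant IMP-1 enzyme, purified / Medium: HEPES buffer pH 7.1 with ZnSO4 and Brij 35 / Doses: single dose, 5.6 µM / Times: 25 °C, 15 min preincubation, 25 min reaction / Detection: Epi-absorbance via hydrolysed-nitrocefin quenching of white-plate fluorescence, 480/530 nm, EDTA stop / Evaluation: percent inhibition from optical density relative to buffer-blank wells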
core dimer inh: blocks dimerization of HCV core protein; inhibition, % at 5 µM; hit rate 0.33% among 300,000; AID 1899; TR-FRET GST/Flag-core106 dimerization, 1536-well;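 active means inhibition above the mean of all tested compounds plus 3 SD, set per screening campaign, cut at about 45% in these data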
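Assay system – GST-tagged and Flag-tagged HCV core protein residues 1-106 · Quantity – core106 proteins, GST 13.5 nM and Flag 17 nM · Benchmarks – unlabelled core106 and no-GST-core106 wells · Read-out basis – percent inhibition of core106 dimerization signal · Detection – time-resolved FRET, ex 340 nm, em 617 and 671 nm · Schedule – 4 h at 22.5 °C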
NadD inh conf: confirmation of Staphylococcus aureus NadD inhibitors; purified S. aureus NadD, colorimetric enzyme assay; AID 624309; hit rate 13% among 2,000; inhibition, % at 20 µM; shares compounds with NadD block; in the data active means inhibition mostly above about 42%, no sharp cut-off; inactive means mostly below about 42%
* = called active by the depositor. The list is not random: actives were taken first. Their share in the collection is about 1.9%.

How did CC1=C2C3OC(=O)C(C)[C@@H]3CC[C@](C)(O)C2C2C3C4C5(C12)[C@H]1OC(=O)[C@@H](C)C1CC[C@]4(C)O[C@]5(C)[C@@H]3O (stereo partly drawn) do in these assays?
VIM-2 inh: -4.7; NadD block: 5.0; IMP-1 inhibitor: -2.7; core dimer inh: -2.6

How did C=CCn1c(=N)c(C(=O)NCCCOC)cc2c(=O)n3ccccc3nc21 do in these assays?
VIM-2 inh: 6.7; NadD block: -5.3; IMP-1 inhibitor: -3.1; core dimer inh: 0.5

What do the screens show for `Cc1ccc(NC(=O)CSc2nc3ccc(Nc4nc(N5CCOCC5)nc(N5CCOCC5)n4)cc3s2)cc1`?
VIM-2 inh: -2.8; NadD block: 30.3*; IMP-1 inhibitor: -3.6; NadD inh conf: 3.1

Results for N=c1c(C(=O)NCC2CCCO2)cc2c(=O)n3ccccc3nc2n1Cc1ccco1 (stereo not drawn) ?
VIM-2 inh: 3.2; NadD block: -6.8; IMP-1 inhibitor: -3.6; core dimer inh: 4.9

What do the screens show for `Cc1noc(C)c1CCC(=O)N1CCCC(CCC(=O)NCc2ccccc2F)C1` (stereo not drawn)?
VIM-2 inh: -1.5; IMP-1 inhibitor: -2.2; core dimer inh: -3.9

Results for C[C@@H]1CN([C@@H](C)CO)C(=O)c2cc(NC(=O)C3CC3)ccc2O[C@@H]1CN(C)Cc1ccc(Cl)c(Cl)c1 ?
NadD block: -0.1

What do the screens show for `CC1(C)Cc2c(C#N)c(N3CCN(C(=O)c4ccccc4)CC3)nc(-c3ccco3)c2CS1`?
VIM-2 inh: -7.4; NadD block: 43.3*; IMP-1 inhibitor: -4.0; core dimer inh: 87.1*; NadD inh conf: 21.7

Results for Cc1cc(C)c2oc(-c3ccc(C)c(NC(=S)NC(=O)/C=C/c4ccco4)c3)nc2c1 ?
VIM-2 inh: -1.8; NadD block: 35.2*; IMP-1 inhibitor: -3.1; core dimer inh: 34.3; NadD inh conf: -2.2

Results for COc1ccc(COc2cc(-c3cccc(OC)c3)nc3ccc(NC(=O)c4ccc(C)cc4)cc23)cc1 ?
VIM-2 inh: -0.4; NadD block: 40.4*; IMP-1 inhibitor: -1.6; core dimer inh: -3.2; NadD inh conf: 19.9

What do the screens show for `O=C(O)Cc1sc(N/N=C\c2ccccc2)nc1-c1ccccc1`?
VIM-2 inh: -3.4; NadD block: 46.9*; IMP-1 inhibitor: -3.5; core dimer inh: -0.1; NadD inh conf: 54.8*

How did COc1cccc(C=NNC(=O)c2ccncc2)c1O do in these assays?
NadD block: 1.6

Results for O=C1c2ccccc2S(=O)(=O)N1Cc1nnc(-c2ccccc2Br)o1 ?
VIM-2 inh: 4.4; NadD block: -0.4; IMP-1 inhibitor: -0.9

Results for COc1cccc(NC(=O)CCCn2nc(C)c3c(C)n(-c4ccccc4)nc3c2=O)c1 ?
VIM-2 inh: -0.4; NadD block: -1.5; IMP-1 inhibitor: -2.1; core dimer inh: -4.5

What do the screens show for `Oc1c(Br)cc(/C=N/n2c(-c3ccccc3)n[nH]c2=S)c(Br)c1O`?
VIM-2 inh: -2.6; IMP-1 inhibitor: -4.3; core dimer inh: 5.8

How did O=C(c1ccc2snnc2c1)N1CCSCC1 do in these assays?
VIM-2 inh: -0.4; NadD block: -3.5; IMP-1 inhibitor: 0.5; core dimer inh: -7.6

How did O=C(CCNc1n[nH]c(=O)[nH]c1=O)N/N=C/c1ccc(C(F)(F)F)cc1 do in these assays?
VIM-2 inh: -4.1; NadD block: -3.7; IMP-1 inhibitor: -3.7; core dimer inh: -0.8

How did CCOc1ccc(S(=O)(=O)N2CN(c3cccc(C(C)=O)c3)c3nc4ccccc4nc32)cc1 do in these assays?
NadD block: 29.7*; NadD inh conf: 7.5

How did Cc1ccc(-c2cc(-c3ccc(F)cc3)c(C#N)c(N)n2)o1 do in these assays?
VIM-2 inh: -2.6; NadD block: 64.8*; IMP-1 inhibitor: -3.3; core dimer inh: 31.1; NadD inh conf: 8.9

How did COc1ccc(/C=C2\SC(c3ccc(C)cc3)=NC2=O)cc1OC do in these assays?
VIM-2 inh: 6.1; NadD block: -1.0; IMP-1 inhibitor: 1.0; core dimer inh: 0.8

What do the screens show for `O=c1cc(CN2CCN(c3cccc(Cl)c3)CC2)c2cc(O)c(-c3ccccc3)cc2o1`?
VIM-2 inh: -1.7; NadD block: 38.9*; IMP-1 inhibitor: -2.6; core dimer inh: 5.0; NadD inh conf: 4.3

How did Oc1ccc(C[C@H]2CNC(=S)N2CC2CCCN2C[C@H](Cc2ccccc2)N2C[C@H](Cc3ccc(O)cc3)N(CC3CCCCCC3)C2=S)cc1 (stereo partly drawn) do in these assays?
NadD block: 48.0*; NadD inh conf: 20.6
